Screens: PubChem BioAssay, several laboratories
Shown is part of a subset that was picked to be rich in hits.
T cruzi inh – blocks replication of Trypanosoma cruzi; 1.4% of 300,000 active; inhibition, % (concentration not given with the values); T. cruzi beta-gal in NIH3T3, luminescence, 90 h;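 active means mean inhibition across valid replicates above about 55%, limit read from the data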;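 further: signal also drops with host cell toxicity which is not excluded here; 0% = plate median of DMSO wells and 100% = zero luminescence signal; higher percent means less beta-gal luminescence so fewer parasites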
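Read-out: Parasite load inhibition, % | Test system: Mouse NIH/3T3 fibroblasts infected with β-gal-expressing T. cruzi Tulahuen C4 | Amount: 5,000 cells/well | Medium: DMEM, 2% fetal bovine serum | Signal: GalScreen β-gal luminescence, detergent lysis, 60 min | Timing: 3 h attach, ≥90 h co-culture | Also added: Tulahuen C4 trypomastigotes, 5000/well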
UPR XBP1 act – activators of adaptive arm of unfolded protein response (XBP1). CHO-XBP1 luciferase reporter, IRE1-XBP1 UPR activation, luminescence; percent of tunicamycin response, DMSO as zero. activation, % at 20 µM. 0.33% of 330,000 active;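 active means versus positive control, 20 µM dose yields 30% or more activation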;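 further: 100% = tunicamycin at 10 µg/mL and 0% = DMSO only wells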
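Material: CHO-XBP1 cells stably carrying IRE1-XBP1-driven luciferase reporter / Amount: 1000 cells per well / Compound: 20 µM, 1% DMSO / Times: 6 h treatment, 37 °C / Detection: luciferase luminescence / Measure: % activation of reporter signal versus tunicamycin and DMSO controls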
Lmaj promast – reduces viability of Leishmania major promastigotes | resazurin fluorescence viability | AID 1063 | 9% of 200,000 active | inhibition, % at 10 µM; in the data active means inhibition above about 50%;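 further: promastigotes grown with compound for 44 hours at 28 °C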
Dynein transport – blocks dynein driven cargo transport along microtubules; 3617.4 mouse cells, GR-EGFP nuclear translocation imaging; test concentration mostly 20 µM; stimulated with dexamethasone, 1 µM; hits give low values; z-score, hits read low; 0.47% of 220,000 active; AID 1381;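 active means plate z-score of nuclear minus cytoplasmic receptor signal below a set negative limit, without overly bright fluorescence or cell loss, cut at about -3.5 in these data, passing the limit was not always enough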;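 further: z-score of nuclear minus cytoplasmic ring GR-EGFP intensity difference per well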
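Buffer or medium: tet-free, stripped-serum medium; reagent: dexamethasone at 1.0 µM final, 30 min; incubation: 48 h induction, 1 h compound, 30 min dex at 37 °C; measured by: formaldehyde fixation, Hoechst nuclear stain, 10x automated fluorescence imaging; read-out: nuclear-to-cytoplasmic GR-EGFP distribution per well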
CHOP inh – CHOP inhibition in unfolded protein response. CHO-K1 CHOP-promoter luciferase, tunicamycin-induced, 15-18 h. inhibition, % at 10 µM. AID 2732. 3.8% of 220,000 active;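 active means compounds that reduced the stress-induced luciferase reporter signal by more than about 70% of percent inhibition, limit read from the data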;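 further: 0% = tunicamycin plus vehicle and 100% = wells without tunicamycin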
UPR CHOP act – activators of apoptotic arm of unfolded protein response (CHOP) | CHO-CHOP luciferase reporter, UPR activation, luminescence; percent of tunicamycin response over DMSO baseline | activation, % at 10 µM | 0.34% of 330,000 active;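 active means at 10 µM dose, activation of 40% or more, normalized to positive control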;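 further: 100% = tunicamycin at 10 µg/mL and 0% = DMSO alone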
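assay system = CHO CHOP reporter cells | amount = 500 CHO-CHOP cells per well | buffer or medium = F12 with 10% FBS | incubation = 16-18 h cell attachment, then 6 h compound exposure, 37 °C | detection = luminescence read with Steady-Glo | read-out = percent activation relative to tunicamycin control | controls = tunicamycin high control, DMSO low control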
CHOP inh conf – confirmation of CHOP induction inhibitors; CHO-CHOP promoter luciferase reporter, tunicamycin-induced, luminescence; shares compounds with CHOP inh; AID 504437; inhibition, % at 10 µM; 45% of 2,100 active;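 active means mean of three repeat readings of reporter signal inhibition above a set limit, cut at about 70% in these data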;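 further: 0% = tunicamycin plus vehicle and 100% = wells lacking tunicamycin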
UPR CHOP confirm – apoptotic UPR (CHOP) activation, confirmed | AID 463112 | activation, % at 10 µM | CHO-CHOP cells, CHOP-luciferase reporter luminescence; percent of tunicamycin response, DMSO as zero | 64% of 1,000 active | shares compounds with UPR CHOP act; in the data active means activation above about 33%;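 further: 0% = DMSO wells and 100% = tunicamycin 10 µg/mL wells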
UPR XBP1 confirm – confirmation of adaptive unfolded protein response (XBP1) activators; shares compounds with UPR XBP1 act; CHO-XBP1 IRE1-XBP1 luciferase reporter, luminescence; activation, % at 20 µM; 63% of 1,000 active; AID 485299;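 active means reporter signal at least 30% of the positive control's activation in two or more of four replicate wells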;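 further: plate controls were DMSO negative control for no effect and tunicamycin 10 µg/mL positive control for full effect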
* = called active by the depositor; ! = not confirmed by another sample.

Screening CCc1ccc(NC2=NCCCS2)cc1 returned T cruzi inh 44, UPR XBP1 act 0 and UPR CHOP act 3.
For CNc1ccc2oc(C[C@H]3O[C@@]4(CC[C@H]3C)O[C@H]([C@H](C)C(=O)c3ccc[nH]3)[C@H](C)C[C@H]4C)nc2c1C(=O)O the results were T cruzi inh 28, UPR XBP1 act 26, Dynein transport 0.27, CHOP inh 106*!, UPR CHOP act 7 and CHOP inh conf 129*.
C=C1C(=O)O[C@@H]2C[C@@H](C)[C@@H]3C4OC4C(=O)[C@@]3(C)[C@@H](O)[C@H]12 (some centres undefined) was read as T cruzi inh 46, UPR XBP1 act -8, Dynein transport -3.8*, CHOP inh 107*, UPR CHOP act -5 and CHOP inh conf 110*.
For Cn1c(O)c(/C=C2/C=CC=N2)c(=O)[nH]c1=O the results were T cruzi inh -7, UPR XBP1 act -1, Dynein transport 1.5, CHOP inh -1 and UPR CHOP act 3.
For C[C@]12CC[C@H](O)C[C@H]1CC[C@@H]1[C@@H]2C[C@@H](O)[C@]2(C)[C@@H](C3=CC(=O)OC3)CC[C@]12O the results were UPR XBP1 act -8 and UPR CHOP act 2.
For C[C@H]1CC[C@@H]2[C@@H](C)[C@H]3[C@H](C[C@H]4[C@@H]5CC=C6C[C@@H](O[C@@H]7O[C@H](CO)[C@H](O)[C@H](O[C@@H]8O[C@H](CO)[C@@H](O)[C@H](O)[C@H]8O)[C@H]7O[C@@H]7O[C@@H](C)[C@H](O)[C@@H](O)[C@H]7O)CC[C@]6(C)[C@H]5CC[C@]34C)N2C1 the results were T cruzi inh -11, UPR XBP1 act 2, Lmaj promast 47, Dynein transport -7.3, CHOP inh 106*, UPR CHOP act 0 and CHOP inh conf -62.
For Cc1ccc(/C=C2\C(=O)NC(=O)N(CCc3ccc(F)cc3)C2=O)o1 the results were T cruzi inh -27, UPR XBP1 act 1, Lmaj promast -6, Dynein transport 0.43, CHOP inh 105*, UPR CHOP act 0 and CHOP inh conf -20.
Screening Cc1ccsc1C(=O)C1CCCN(CCO)C1 (centres undefined) returned T cruzi inh 18, UPR XBP1 act 0, Lmaj promast -3, Dynein transport -0.24, CHOP inh 14 and UPR CHOP act 2.
For O=C1NC(=O)C(=Cc2cn(CCOc3ccc4c(c3)OCO4)c3ccccc23)C(=O)N1 the results were T cruzi inh -3, UPR XBP1 act 31*, Lmaj promast 1, Dynein transport -0.43, CHOP inh 99*, UPR CHOP act 11, CHOP inh conf -13 and UPR XBP1 confirm 79*.
For O=C1C(=O)c2cccc3cccc1c23 the results were T cruzi inh -5, UPR XBP1 act 19, Lmaj promast 23, Dynein transport -0.56, CHOP inh 55 and UPR CHOP act 4.
`COC(=O)C1=C(c2cc3ccccc3s2)C[C@@H]2CC[C@H]1N2C(=O)NC1CCCCC1` gave T cruzi inh 8, UPR XBP1 act -4 and UPR CHOP act 2.
`COC(=O)C1=C(c2ccc(F)cc2OCc2ccccc2)C[C@@H]2CC[C@H]1N2C(=O)NCc1ccc([N+](=O)[O-])cc1` gave UPR XBP1 act -3 and UPR CHOP act 1.
For CCOC(=O)c1c(C)n(Cc2ccco2)c2c1cc(O)c1ccccc12 the results were T cruzi inh -7, UPR XBP1 act 3, Lmaj promast -3, Dynein transport -0.72, CHOP inh 101*, UPR CHOP act 2 and CHOP inh conf -49.
